# Screening results (PubChem BioAssay)
# rCAG RNA binder: molecules binding r(CAG) RNA repeats. AID 651821. r(CAG) RNA repeat, TO-PRO-1 dye displacement fluorescence. hit rate 1.3% among 370,000. inhibition, % at 3 µM;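 active means inhibition above the plate cutoff, the mean of all test compounds on that plate plus 3 SD, cut at about 35% in these data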;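 further: 0% = DMSO alone and 100% = 100 µM mitoxantrone as full dye displacement; higher means more dye released from RNA so lower well fluorescence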
# LEDGF integ inh: blocks HIV-1 LEDGF/p75-dependent DNA integration | TR-FRET IN-LEDGF/p75 DNA integration, Eu/Cy5 | inhibition, % at 3.7 µM | hit rate 0.64% among 370,000;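 active means inhibition above the screen-wide mean plus 3 SD, cut at about 13% in these data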;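 further: signal is the Cy5 over europium emission ratio at 671 and 618 nm; 0% = plate median of compound wells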
# mABHD4 FP: ABHD4 (mouse) inhibition, primary FP screen | purified mABHD4, FP-Rh probe fluorescence polarization | inhibition, % at 8.92 µM | hit rate 0.54% among 370,000;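 active means inhibition exceeding the mean over every tested compound plus 3 SD, cut at about 30% in these data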;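 further: 0% = plate median of compound wells and 100% = S159A mutant with DMSO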
#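 system = mouse ABHD4 enzyme, wild type | medium = HEPES pH 7.0, NaCl, Pluronic buffer | also added = FP-Rh probe | incubation = Enzyme–compound pre-incubation 45 min, then probe 60 min, both 25 °C | technique = fluorescence polarization, excitation 525 nm, emission 598 nm, BODIPY TMR filters | controls = S159A mutant high control, sample median low control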
# DAGLB inh: blocks human DAGLB lipase activity; Q8NCG7; HEK293T DAGLB membrane lysate, EnzChek fluorogenic substrate; inhibition, % at 5.17 µM; hit rate 0.059% among 340,000; AID 504411; in the data active means inhibition above about 34%;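 further: 0% = enzyme with vehicle and 100% = wells lacking enzyme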
# HTRA1 inhibitor: HTRA1 (human) protease inhibition; inhibition, % at 5.96 µM; AID 504803; recombinant HTRA1, FP-rhodamine activity-based probe, fluorescence polarization; hit rate 0.5% among 340,000; in the data active means inhibition above about 36%;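 further: 0% = enzyme with DMSO and 100% = wells lacking enzyme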
# PRMT1 inh: PRMT1 (human) inhibition, primary screen. Q99873. recombinant PRMT1, activity-based probe fluorescence polarization. inhibition, % at 2.79 µM. hit rate 1.3% among 370,000. AID 652257;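 active means inhibition above about 21% made by adding two undisclosed values, limit read from the data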
# Target sequence (Q99873 whole entry, looked up): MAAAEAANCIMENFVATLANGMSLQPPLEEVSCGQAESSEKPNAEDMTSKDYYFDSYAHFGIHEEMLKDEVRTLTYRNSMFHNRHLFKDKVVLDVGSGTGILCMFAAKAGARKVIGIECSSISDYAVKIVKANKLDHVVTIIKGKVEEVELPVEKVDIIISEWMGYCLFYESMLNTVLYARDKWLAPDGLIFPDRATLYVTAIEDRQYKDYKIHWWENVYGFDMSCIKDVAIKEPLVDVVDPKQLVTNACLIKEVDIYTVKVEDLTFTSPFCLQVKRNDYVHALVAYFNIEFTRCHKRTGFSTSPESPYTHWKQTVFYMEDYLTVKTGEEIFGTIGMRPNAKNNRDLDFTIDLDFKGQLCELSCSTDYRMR
# IN multimer act: counter-screen for LEDGF/p75 integration inhibitors: HIV-1 integrase multimerization activators | TR-FRET HIV-1 integrase multimerization, biochemical | hit rate 17% among 2,000 | shares compounds with LEDGF integ inh | activation, % at 7.7 µM; in the data active means activation above about 8.9%
# TRFRET interf: counter-screen for LEDGF/p75 integration inhibitors: TR-FRET optical interference | TR-FRET optical interference counterscreen, HIV-1 IN multimerization | inhibition, % at 7.7 µM | AID 1053135 | shares compounds with LEDGF integ inh | 2,000 tested, under 10 active;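 active means inhibition above the mean over all tested compounds plus 3 SD, which no compound reached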;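 further: 0% = integrase with antibodies and DMSO and 100% = antibodies without integrase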
# IN-LEDGF confirm: confirmation of HIV-1 LEDGF/p75-dependent integration inhibitors. TR-FRET LEDGF/p75-dependent HIV-1 integration, biochemical. AID 1053136. hit rate 36% among 2,000. shares compounds with LEDGF integ inh. inhibition, % at 3.7 µM; in the data active means inhibition above about 14%
# Numbers without * were called inactive; . = no result shown; ! = repeats disagree. This is a sample that favours compounds with a hit; in the whole collection about 3.2% have one here.
SMILES,rCAG RNA binder,LEDGF integ inh,mABHD4 FP,DAGLB inh,HTRA1 inhibitor,PRMT1 inh,IN multimer act,TRFRET interf,IN-LEDGF confirm
COc1ccc(Cl)cc1N(CC(=O)Nc1cccc(SC)c1)S(C)(=O)=O,2,40*,-8,-1,-16,-4,-1,3,-3
Cc1nnc(N/N=C/c2ccco2)n1N,-4,43*,-1,1,8,2,5,-24,-3
O=C(Cc1ccc(Br)cc1)NNC(=O)c1cccs1,3,14*,2,0,-3,-2,0,0,0
N#CCC1(O)C(=O)N(Cc2ccccc2)c2ccccc21 (configuration not stated),3,76*,-4,.,.,-1,1,-3,-10
Nn1cnnc1N/N=C\c1ccc(-c2ccccc2[N+](=O)[O-])o1,1,38*,5,1,5,5,2,-9,1
CCOCCCNC(=O)c1cn(CC)c2ccc(S(=O)(=O)N3CCCC3)cc2c1=O,-2,-6,12,0,5,0,.,.,.
Cc1ccc(C2CC(c3ccco3)n3ncnc3N2)cc1 (configuration not stated),0,0,2,-2,-3,4,.,.,.
CCCc1cc(=O)oc2cc(OCC(=O)NCC3CCC(C(=O)O)CC3)ccc12 (configuration not stated),-1,33*,25,-1,-3,0,-4,14,0
C[C@@H]1NC(=O)N[C@@H]1CCCCCC(=O)O,1,82*,-1,0,4,-1,-1,5,74*
CC(=C/c1ccco1)/C=N/NC(=O)Cc1cccn1C,15,21*,5,0,5,4,-1,5,10
O=C(O)c1cc(Cl)ccc1-c1ccc(/C=C/c2cc(C(F)(F)F)[nH]c(=O)n2)o1,-188,17*,-8,-68,2,3,-1,6,11
COc1ccccc1CCn1cnc(-c2cccc(Cl)c2)c1CC(C)C,-1,-2,-2,.,.,6,.,.,.
CCc1nnc(N/N=C/c2cccs2)n1N,-1,44*,2,-1,1,3,5,-23,0
N#Cc1nc(COc2ccccc2Cl)oc1N1CCCC1,-4,19*,3,-3,-3,6,1,-4,-7
Cc1c(C=O)c(C=O)c(C)n1Cc1ccccc1,-3,22*,19,2,6,3,-2,11,12
C[C@@H]1C=C(C(=O)NCc2nc3ccccc3[nH]2)O[C@H](OCc2ccc(CO)cc2)C1,-4,-1,-2,-5,-2,1,.,.,.
COc1ccc(S(=O)(=O)Nc2ccc(F)c(F)c2)cc1Cl,13,35*,-7,2,-5,-1,2,-6,-6
COc1ccc(-c2csc(Nc3ccccc3)[n+]2CC(O)c2ccc([N+](=O)[O-])cc2)cc1 (configuration not stated),-1,-1,4,1,-14,15,.,.,.
CCCCc1nc2sc3c(SCCN(C)C)ncnc3c2c2c1CCC2,1,-5,6,-1,-5,-2,.,.,.
O=C(CC1CS(=O)(=O)CC1CC(=O)Oc1ccccc1F)Oc1ccccc1F (configuration not stated),-5,24*,6,2,-1,2,2,-7,5
O=C(Cc1ccccc1)Nc1nonc1NC(=O)c1ccccc1,3,2,-6,0,-11,1,.,.,.
COc1ccccc1/C=C1/C(=O)N(c2ccccc2)N=C1C,31,52*,-10,2,4,4,2,-10,5
COc1cc(CC(=O)N2CCc3ccccc32)cc(OC)c1OC,-2,1,6,0,8,2,.,.,.
CCN(CC)C(=O)[C@H]1C[C@H](CC(=O)NCCc2ccccn2)C(=O)N2CCc3c([nH]c4cc(-c5ccco5)ccc34)[C@]12C,8,65*,1,2,6,2,0,-1,-5
CC(/C=N/NC(=O)c1cc(C(C)(C)C)[nH]n1)=C\c1ccccc1,-6,0,1,0,-16,2,.,.,.
SMILES,rCAG RNA binder,LEDGF integ inh,mABHD4 FP,DAGLB inh,HTRA1 inhibitor,PRMT1 inh,IN multimer act,TRFRET interf,IN-LEDGF confirm
Nc1c2c(=O)[nH]c(O)cc2nn1-c1ccccc1,6,16*,4,-1,1,0,2,-7,1
CN(C)c1cccc2c(S(=O)(=O)Nc3ccccn3)cccc12,-1,19*,2,-3,0,-1,0,-2,-2
CCCCOc1ccc(-c2nc(SCC(N)=O)n[nH]2)cc1,-1,-5,-7,-2,7,-2,.,.,.
CC(C)NC(=O)CSc1nc2ccccc2n1CC(=O)N(C(C)C)C(C)C,-6,3,-18,-1,0,3,.,.,.
NS(=O)(=O)c1ccc(Sc2ccc3c(c2)CCC3)nc1,-1,0,-4,-7,-9,4,.,.,.
CC(=O)Oc1cccc(N2C(=O)C3C(C2=O)C2C=CC3C23CC3)c1 (configuration not stated),4,-1,2,-2,4,2,.,.,.
COCCNC(=O)c1onc(CSc2cccc(OC)c2)c1C(=O)NCCOC,-6,-3,1,1,-9,0,.,.,.
Cc1ccc(N2C(=O)[C@@H]3[C@H](C2=O)C2c4ccccc4C=CN2[C@@H]3C(=O)c2ccco2)cc1 (some centres not stated),16,13*,4,1,-9,10,1,-5,25*
CCOc1ccccc1NC(=O)c1cnccn1,-4,1,-3,-1,-2,-8,.,.,.
Cc1ccccc1NS(=O)(=O)c1ccc(-c2ccc(=O)[nH]n2)o1,2,2,-1,3,-4,-2,.,.,.
O=C(/C=C\c1cn(-c2ccccc2)nc1-c1ccccc1)Nc1nccs1,5,0,1,0,-15,-1,.,.,.
